The subject of test [1] is HeLa. Kind of test: Cytotoxicity against human HeLa cells after 72 hrs by MTT assay. Format: functional, cell-based. In short, it runs like this: (§1)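 Exponentially growing cells seeded at 1–8 × 10³ cells/well and left 24 h. Medium then replaced with medium holding compound in DMSO (final DMSO <0.1%), ten serial threefold dilutions, or DMSO alone. Triplicate wells, 72 h exposure. MTT added, 1 h at 37 °C, formazan dissolved in DMSO, A550 read. IC50 by non-linear regression; mean ± SD of at least three experiments.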
Background: Tetrazolium assays rely on reduction of a dye to a coloured formazan, in cell work by metabolically active cells.

Test [2] has as its system Jurkat. Kind of test: Cytotoxicity against human Jurkat cells after 72 hrs by XTT assay. Format: functional, cell-based. In short, it runs like this: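 Exponentially growing Jurkat cells (RPMI 1640, 10% heat-inactivated FBS, 1% P/S, 2 mM glutamine) seeded at 5.5 × 10³ cells/well. Exposed to ten serial threefold dilutions of compound or DMSO vehicle in medium, triplicate wells, 72 h. XTT labeling mixture then added for 4 h at 37 °C, A450 read. IC50 by non-linear regression; mean ± SD of at least three experiments.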

Test [3] relates to HepG2. Kind of test: Cytotoxicity against human HepG2 cells after 72 hrs by MTT assay. Format: functional, cell-based. The following applies: HepG2, 72 h. In short, it runs like this: as §1
For test [4], the system named is HT-29. Kind of test: Cytotoxicity against human HT-29 cells after 72 hrs by MTT assay. Format: functional, cell-based. The following applies: HT-29, 72 h. In short, it runs like this: as §1
Test [5] deals with T1, DNA topoisomerase 1 (Homo sapiens) (UniProt P11387).
T1 sequence (whole entry): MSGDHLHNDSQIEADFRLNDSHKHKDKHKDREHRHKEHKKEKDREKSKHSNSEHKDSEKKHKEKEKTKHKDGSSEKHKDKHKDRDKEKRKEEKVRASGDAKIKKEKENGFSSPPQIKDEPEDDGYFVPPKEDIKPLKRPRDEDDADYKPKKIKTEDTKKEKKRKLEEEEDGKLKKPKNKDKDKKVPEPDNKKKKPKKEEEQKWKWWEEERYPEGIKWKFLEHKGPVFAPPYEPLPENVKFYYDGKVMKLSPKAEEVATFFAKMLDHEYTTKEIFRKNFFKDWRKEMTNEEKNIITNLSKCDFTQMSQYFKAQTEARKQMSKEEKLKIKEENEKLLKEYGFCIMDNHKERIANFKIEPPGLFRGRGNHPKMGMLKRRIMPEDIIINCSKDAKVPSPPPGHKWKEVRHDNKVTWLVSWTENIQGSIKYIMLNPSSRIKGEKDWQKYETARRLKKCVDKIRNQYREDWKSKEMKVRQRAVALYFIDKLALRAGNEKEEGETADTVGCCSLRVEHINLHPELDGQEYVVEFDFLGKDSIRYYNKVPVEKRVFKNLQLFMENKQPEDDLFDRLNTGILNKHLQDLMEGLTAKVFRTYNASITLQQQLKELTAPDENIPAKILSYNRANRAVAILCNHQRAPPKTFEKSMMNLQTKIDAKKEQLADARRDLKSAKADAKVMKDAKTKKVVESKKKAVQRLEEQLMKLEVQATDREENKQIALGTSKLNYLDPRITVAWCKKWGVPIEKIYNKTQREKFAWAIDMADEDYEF
Kind of test: Inhibition of DNA topoisomerase 1-mediated relaxation of supercoiled plasmid DNA at 100 uM after 3 hrs by gel electrophoresis. In short, it runs like this:
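Topoisomerase I kit assay. Compound at 100 µM final with 0.5% DMSO. Started with 5 U topo I, run 30 min at 37 °C, stopped with 1% SDS. Products resolved on 1% agarose in TAE at 80 V for 3 h, ethidium-stained. Inhibition scored 0 to 3+.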

The subject of test [6] is BJ. Put plainly: Cytotoxicity against human BJ cells after 72 hrs by MTT assay. It is filed as cell-based. In short, it runs like this:
as §1

Test [7] has as its system PC-3. Kind of test: Cytotoxicity against human PC3 cells after 72 hrs by MTT assay. Format: functional, cell-based. Conditions: PC-3, 72 h. In short, it runs like this: as §1
Test [8] deals with BJ. Put plainly: Selectivity ratio of IC50 for human BJ cells to IC50 for human PC3 cells.
Test [9] relates to PC-3. Put plainly: Ratio of betulinic acid IC50 to compound IC50 for human PC3 cells. Format: functional.
The mark [10] stands for this setting: in the assay text read “after 30 mins” for “after 3 hrs”.

The structures appear in SMILES notation. Activity calls are given as the source filed them. The calls are words filed in the database; no cut-off is given here.

In the case of `C=C(C)[C@@H]1CC[C@]2(COC(C)=O)CC[C@]3(C)[C@H](CC[C@@H]4[C@@]5(C)CC[C@H](OC(=O)n6ccnc6C)C(C)(C)[C@@H]5CC[C@]43C)[C@@H]12`, the IC50 in test [1], in test [2], in test [3] and in test [4] was more than 30 µM each time.
In the case of `C=C(C)[C@@H]1CC[C@]2(C(=O)O)CC[C@]3(C)[C@H](CC[C@@H]4[C@@]5(C)CC[C@H](OC(=O)n6ccnc6C)C(C)(C)[C@@H]5CC[C@]43C)[C@@H]12`, the IC50 was 7.5 µM in test [1]; 41.3 µM in [6]; 6.1 µM in test [2]; 7.3 µM in test [3]; 5.7 µM in [4]. The inhibition entry in test [5] was “Active”.
On to `C=C(C)[C@@H]1CC[C@]2(C(=O)n3cncn3)CC[C@]3(C)[C@H](CC[C@@H]4[C@@]5(C)CC[C@H](OC(=O)n6cncn6)C(C)(C)[C@@H]5CC[C@]43C)[C@@H]12`, for which the 50% inhibitory concentration (IC50) in test [7] was found to be 1.1 µM; in test [1], 4.1 µM; in [6], 19.4 µM; in [2] it was 11.6 µM; in test [3] it was 6.8 µM; in [4], 1.9 µM. The “Ratio IC50” value in [8] was determined as 15; in test [9] it was 19. For the same molecule, the inhibition entry in [5] was “Active”.
For the molecule `C=C(C)[C@@H]1CC[C@]2(C(=O)n3ccnc3C)CC[C@]3(C)[C@H](CC[C@@H]4[C@@]5(C)C=CC(=O)C(C)(C)[C@@H]5CC[C@]43C)[C@@H]12`, the half-inhibitory concentration (IC50) is 10.6 µM in test [1], 12.5 µM in test [2], 6.8 µM in [3] and 9 µM in test [4]. Moreover, the inhibition result in test [5] (setting [10]) is “inactive”.
As for `C=C(C)[C@@H]1CC[C@]2(COC(C)=O)CC[C@]3(C)[C@H](CC[C@@H]4[C@@]5(C)CC[C@H](OC(=O)n6cncn6)C(C)(C)[C@@H]5CC[C@]43C)[C@@H]12`, the 50% inhibitory concentration (IC50) in [7] and in [4] was more than 30 µM each time.
Take `C=C(C)[C@@H]1CC[C@]2(C(=O)n3ccnc3C)CC[C@]3(C)[C@H](CC[C@@H]4[C@@]5(C)CCC(=O)C(C)(C)[C@@H]5CC[C@]43C)[C@@H]12`: the IC50 in test [1] was 4.2 µM; in [6] it was 48.4 µM; in test [2] it was 5.3 µM; in test [3], 5.5 µM; in test [4], 4.7 µM. For the same molecule, in [5], the inhibition result was “inactive”.
In the case of `C=C(COC)[C@@H]1CC[C@]2(COC(=O)n3cncn3)CC[C@]3(C)[C@H](CC[C@@H]4[C@@]5(C)CC[C@H](OC(=O)n6cncn6)C(C)(C)[C@@H]5CC[C@]43C)[C@@H]12`, the half-maximal inhibitory concentration (IC50) came out at 6.4 µM in test [7] and 12.3 µM in [4]. For the same molecule, the inhibition result in test [5] was “inactive”.
On to `C=C(COC)[C@@H]1CC[C@]2(COC(=O)n3cncn3)CC[C@]3(C)[C@H](CC[C@@H]4[C@@]5(C)CC[C@H](O)C(C)(C)[C@@H]5CC[C@]43C)[C@@H]12`, for which the IC50 is 2.6 µM in [7]; 24.3 µM in test [1]; 46.6 µM in test [6]; 9.5 µM in test [2]; 9.1 µM in test [3]; 5.8 µM in [4]. In addition, the “Ratio IC50” value in test [8] is on record as 15. In addition, the inhibition result in test [5] was “Active”.
For the molecule `C=C(COC)[C@@H]1CC[C@]2(COC(=O)n3ccnc3C)CC[C@]3(C)[C@H](CC[C@@H]4[C@@]5(C)CC[C@H](OC(=O)n6ccnc6C)C(C)(C)[C@@H]5CC[C@]43C)[C@@H]12`, the IC50 in test [1] is 13.4 µM; in test [2], more than 30 µM; in test [3], 28.2 µM; in test [4] it was more than 30 µM. Further, in test [5] (setting [10]), the inhibition result was “inactive”.
Take `C=C(C)[C@@H]1CC[C@]2(CO)CC[C@]3(C)[C@H](CC[C@@H]4[C@@]5(C)CC[C@H](OC(=O)n6cncn6)C(C)(C)[C@@H]5CC[C@]43C)[C@@H]12`: the IC50 in test [7] stood at 2.1 µM; in test [1], 6.9 µM; in test [6], 39.4 µM; in test [2], 12.2 µM; in test [3] it was 7.3 µM; in [4], 4.9 µM. Also, the “Ratio IC50” value in [8] was determined as 15. In addition, the inhibition entry in test [5] (setting [10]) is “Active”.
Regarding `C=C(C)[C@@H]1CC[C@]2(COC(=O)n3ccnc3C)CC[C@]3(C)[C@H](CC[C@@H]4[C@@]5(C)CC[C@H](O)C(C)(C)[C@@H]5CC[C@]43C)[C@@H]12`, the IC50 in test [1] amounted to 11 µM; in test [2] it was 15.8 µM; in test [3] it was 36.4 µM; in test [4], 16.2 µM. For the same molecule, in test [5] (setting [10]), the inhibition entry is “inactive”.
`C=C(C)[C@@H]1CC[C@]2(COC(=O)n3cncn3)CC[C@]3(C)[C@H](CC[C@@H]4[C@@]5(C)CC[C@H](OC(C)=O)C(C)(C)[C@@H]5CC[C@]43C)[C@@H]12`: the half-maximal inhibitory concentration (IC50) in test [7] and in [4] was more than 30 µM throughout.
As for `C=C(COC)[C@@H]1CC[C@]2(COC(=O)n3ccnc3C)CC[C@]3(C)[C@H](CC[C@@H]4[C@@]5(C)CC[C@H](O)C(C)(C)[C@@H]5CC[C@]43C)[C@@H]12`, the 50% inhibitory concentration (IC50) was 8.9 µM in test [1], 24.8 µM in test [2], 14.4 µM in test [3] and 10.4 µM in test [4]. Besides, the inhibition entry in test [5] (setting [10]) was “inactive”.
For the molecule `C=C(C)[C@@H]1CC[C@]2(C(=O)O)CC[C@]3(C)[C@H](CC[C@@H]4[C@@]5(C)CC[C@H](O)C(C)(C)[C@@H]5CC[C@]43C)[C@@H]12` [BETULINIC ACID], the concentration for half-maximal inhibition (IC50) in test [7] amounted to 21.5 µM; in test [1], 26 µM; in [2], 26.9 µM; in test [3], 36.4 µM; in test [4], 12.8 µM.
As to `Cc1nccn1C(=O)OC[C@]12CC[C@@H]([C@@H](C)C=O)C1[C@H]1CC[C@@H]3[C@@]4(C)CC[C@H](O)C(C)(C)[C@@H]4CC[C@@]3(C)[C@]1(C)CC2` (some centres undefined), the concentration for half-maximal inhibition (IC50) in [1] amounted to 16.6 µM; in test [2], 21.3 µM; in [3], 14.3 µM; in [4], 15.8 µM. In addition, the inhibition result in test [5] (setting [10]) is “Active”.
On to `C=C(C)[C@@H]1CC[C@]2(COC(=O)n3cncn3)CC[C@]3(C)[C@H](CC[C@@H]4[C@@]5(C)CC[C@H](O)C(C)(C)[C@@H]5CC[C@]43C)[C@@H]12`, for which the IC50 turned out to be 4.7 µM in [7] and 7.6 µM in [4]. In addition, the inhibition entry in test [5] was “inactive”.
In the case of `C=C(C)[C@@H]1CC[C@]2(COC(=O)n3ccnc3C)CC[C@]3(C)[C@H](CC[C@@H]4[C@@]5(C)CC[C@H](OC(C)=O)C(C)(C)[C@@H]5CC[C@]43C)[C@@H]12`, the 50% inhibitory concentration (IC50) in test [1], in test [2], in test [3] and in test [4] was more than 30 µM in each case.
With `C=C(C)[C@@H]1CC[C@]2(COC(=O)n3cncn3)CC[C@]3(C)[C@H](CC[C@@H]4[C@@]5(C)CC[C@H](OC(=O)n6cncn6)C(C)(C)[C@@H]5CC[C@]43C)[C@@H]12`, the figures for the half-maximal inhibitory concentration (IC50) in test [7] and in [4] were 7.9 µM and 17.5 µM, respectively. The inhibition result in [5] is “inactive”.
For the molecule `C=C(C)[C@@H]1CC[C@]2(COC(=O)n3ccnc3C)CC[C@]3(C)[C@H](CC[C@@H]4[C@@]5(C)CC[C@H](OC(=O)n6ccnc6C)C(C)(C)[C@@H]5CC[C@]43C)[C@@H]12`, the IC50 in test [1], in test [2], in test [3] and in test [4] was more than 30 µM in each case. In addition, in test [5] (setting [10]), the inhibition entry is “inactive”.
With `C=C(C)[C@@H]1CC[C@]2(C(=O)O)CC[C@]3(C)[C@H](CC[C@@H]4[C@@]5(C)C=C(OC(=O)n6ccnc6C)C(=O)C(C)(C)[C@@H]5CC[C@]43C)[C@@H]12`, the 50% inhibitory concentration (IC50) was determined as 6.4 µM in test [1]; 37.2 µM in test [6]; 9.4 µM in test [2]; 4.7 µM in test [3]; 5.9 µM in test [4]. The inhibition result in test [5] (setting [10]) was “Active”.

Usually IC50 stands for the point on the concentration scale where inhibition reaches its midpoint.

The values are drawn from ChEMBL document CHEMBL1165980, “Synthesis and structure-activity relationship study of novel cytotoxic carbamate and N-acylheterocyclic bearing derivatives of betulin and betulinic acid” (Bioorg Med Chem, 2010).
